# Laboratory results reported in PMC11399684 (Saudi Pharmaceutical Journal : SPJ, 2024).
# Legend:
# [1] = Plasma pharmacokinetic study; assay type: in vivo, male Wistar rats; settings: drug delivered by MPG2 (MPG2ER), intraperitoneal
# Summary of the method: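 Male Wistar rats (200 ± 50 g), fasted, got a single intraperitoneal dose of the dendrimer formulation at 10 mg/kg drug equivalent in 5 % v/v DMSO, with 4 rats per time point. Retro-orbital blood (0.5 ml) was drawn at 0.5–96 h and centrifuged for 10 min at 12000 rpm, 4 °C. Plasma underwent single-step protein precipitation and HPLC at 254 nm. Parameters came from non-compartmental analysis.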
# [2] = Tissue distribution study; assay type: in vivo, male Wistar rats; settings: for AUCtol / AUMC / Cl: after MPG2ER 10 mg/kg i.p.; for Cmax / MRT / Tmax / half-life: male, Wistar, rat, ip, 10 mg/kg
# Summary of the method: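 Male Wistar rats (200 ± 50 g), fasted, were dosed intraperitoneally with the formulation at 10 mg/kg drug equivalent in 5 % v/v DMSO, with 4 rats per time point. At 0.5, 1, 2, 4, 6, 12, 24, 48, 72 and 96 h, rats were killed by cervical dislocation. Excised tissues were homogenised, protein-precipitated in a single step and assayed for drug by HPLC.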
smiles,measurement,setting,value
"O=C1Nc2ccc(Cl)cc2[C@@](C#CC2CC2)(C(F)(F)F)O1 [EFV, efavirenz]",Duration of sustained release in plasma,[1],up to 96 hrs
same,AUCtol,[2]; Brain,124±1.660 (μg/mL)*hr
same,AUMC,[2]; Brain,3245±73.69 (μg/mL)*hr
same,Cl,[2]; Brain,0.08064±0.001 (μg/kg)/((μg/mL)/hr
same,AUCtol,[2]; Heart,132.1±1.150 (μg/mL)*hr
same,AUMC,[2]; Heart,4027 ±87.53 (μg/mL)*hr
same,Cl,[2]; Heart,0.07601±0.003 (μg/kg)/((μg/mL)/hr
same,AUCtol,[2]; Kidney,121.2±0.164 (μg/mL)*hr
same,AUMC,[2]; Kidney,3190±6.976 (μg/mL)*hr
same,Cl,[2]; Kidney,0.08248±0.001 (μg/kg)/((μg/mL)/hr
same,AUCtol,[2]; Liver,97.88±1.146 (μg/mL)*hr
same,AUMC,[2]; Liver,2959±32.860 (μg/mL)*hr
same,Cl,[2]; Liver,0.1075±0.008 (μg/kg)/((μg/mL)/hr
same,AUCtol,[2]; Lymph Node,96.33±0.190 (μg/mL)*hr
same,AUMC,[2]; Lymph Node,3143±75.49 (μg/mL)*hr
same,Cl,[2]; Lymph Node,0.1038±0.002 (μg/kg)/((μg/mL)/hr
same,AUCtol,[2]; Spleen,88±2.205 (μg/mL)*hr
same,AUMC,[2]; Spleen,2799±81.109 (μg/mL)*hr
same,Cl,[2]; Spleen,0.1156±0.002 (μg/kg)/((μg/mL)/hr
same,Cmax,[2]; brain,6653 ± 35 ng/mL
same,MRT,[2]; brain,26.2 ± 0.284 h
same,Tmax,[2]; brain,6 h
same,half-life,[2]; brain,13.53 ± 0.088 h
same,Cmax,[2]; heart,4674 ± 25 ng/mL
same,MRT,[2]; heart,30.3 ± 1.28 h
same,Tmax,[2]; heart,6 h
same,half-life,[2]; heart,19.3 ± 0.598 h
same,Cmax,[2]; kidney,5342 ± 20 ng/mL
same,MRT,[2]; kidney,27.3 ± 1.02 h
same,Tmax,[2]; kidney,6 h
same,half-life,[2]; kidney,17.52 ± 0.0127 h
same,Cmax,[2]; liver,5980 ± 83 ng/mL
same,MRT,[2]; liver,30.7 ± 0.384 h
same,Tmax,[2]; liver,6 h
same,half-life,[2]; liver,16.9 ± 1.09 h
same,Cmax,[2]; lymph node,3440 ± 48 ng/mL
same,MRT,[2]; lymph node,32.63 ± 0.113 h
same,Tmax,[2]; lymph node,6 h
same,half-life,[2]; lymph node,21 ± 0.054 h
same,Cmax,[2]; spleen,4580 ± 69 ng/mL
same,MRT,[2]; spleen,32.1 ± 1.65 h
same,Tmax,[2]; spleen,6 h
same,half-life,[2]; spleen,21.9 ± 0.25 h
"CC(C)c1nc(CN(C)C(=O)N[C@H](C(=O)N[C@@H](Cc2ccccc2)C[C@H](O)[C@H](Cc2ccccc2)NC(=O)OCc2cncs2)C(C)C)cs1 [RTV, ritonavir]",Duration of sustained release in plasma,[1],≤ 72 h
same,AUCtol,[2]; Brain,9.25±2.074 (μg/mL)*hr
same,AUMC,[2]; Brain,97.42± 68.213 (μg/mL)*hr
same,Cl,[2]; Brain,0.270± 0.008 (μg/kg)/((μg/mL)/hr
same,AUCtol,[2]; Heart,18.34±1.190 (μg/mL)*hr
same,AUMC,[2]; Heart,285.923± 47.303 (μg/mL)*hr
same,Cl,[2]; Heart,0.136± 0.032 (μg/kg)/((μg/mL)/hr
same,AUCtol,[2]; Kidney,29.27±1.620 (μg/mL)*hr
same,AUMC,[2]; Kidney,641.30± 73.625 (μg/mL)*hr
same,Cl,[2]; Kidney,0.087± 0.036 (μg/kg)/((μg/mL)/hr
same,AUCtol,[2]; Liver,14.51±2.024 (μg/mL)*hr
same,AUMC,[2]; Liver,240.78± 26.201 (μg/mL)*hr
same,Cl,[2]; Liver,0.172± 0.012 (μg/kg)/((μg/mL)/hr
same,AUCtol,[2]; Lymph Node,25.07±1.305 (μg/mL)*hr
same,AUMC,[2]; Lymph Node,421.67± 81.067 (μg/mL)*hr
same,Cl,[2]; Lymph Node,0.085± 0.007 (μg/kg)/((μg/mL)/hr
same,AUCtol,[2]; Spleen,25.82±0.934 (μg/mL)*hr
same,AUMC,[2]; Spleen,464.21± 27.094 (μg/mL)*hr
same,Cl,[2]; Spleen,0.091± 0.043 (μg/kg)/((μg/mL)/hr
same,Cmax,[2]; brain,790 ± 32 ng/mL
same,MRT,[2]; brain,10.5 ± 1 h
same,Tmax,[2]; brain,4 h
same,half-life,[2]; brain,6.67 ± 0.792 h
same,Cmax,[2]; heart,2400 ± 15 ng/mL
same,MRT,[2]; heart,15.6 ± 1.93 h
same,Tmax,[2]; heart,4 h
same,half-life,[2]; heart,13.4 ± 0.45 h
same,Cmax,[2]; kidney,2490 ± 55 ng/mL
same,MRT,[2]; kidney,21.9 ± 0.761 h
same,Tmax,[2]; kidney,4 h
same,half-life,[2]; kidney,14.7 ± 0.652 h
same,Cmax,[2]; liver,2890 ± 21 ng/mL
same,MRT,[2]; liver,16.6 ± 0.272 h
same,Tmax,[2]; liver,4 h
same,half-life,[2]; liver,10.9 ± 0.325 h
same,Cmax,[2]; lymph node,2030 ± 42 ng/mL
same,MRT,[2]; lymph node,16.3 ± 0.937 h
same,Tmax,[2]; lymph node,4 h
same,half-life,[2]; lymph node,12.9 ± 1.09 h
same,Cmax,[2]; spleen,2130 ± 24 ng/mL
same,MRT,[2]; spleen,18 ± 1 h
same,Tmax,[2]; spleen,4 h
same,half-life,[2]; spleen,13 ± 1.02 h
